eIF4H inh: inhibitors of RNA binding by human eIF4H | Q15056 | actives 0.94% (n = 290,000) | eIF4H fluorescence polarization binding assay | inhibition, % at 35 µM;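 further: calls also rest on retests at 20 µM and on dose response follow-up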
PABP1 MLLE inh: inhibitors of microRNA-mediated deadenylation, human PABP1 MLLE binding. GST-MLLE / FITC-PAM2 fluorescence polarization. inhibition, % at 20 µM. actives 0.36% (n = 360,000). AID 588489. P11940; in the data active means inhibition above about 35%, passing the limit was not always enough;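 further: plate controls were DMSO wells with GST-MLLE for no effect and wells lacking GST-MLLE protein for full effect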
PABP polyA inh: PABP-poly(A) binding inhibition; P11940; PABP-poly(A) RNA binding, fluorescence polarization; inhibition, % at 35 µM; actives 1% (n = 290,000);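 further: calls also rest on retests at 20 µM and on dose response follow-up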
MT1-MMP act inh: blocks activation of human MT1-MMP | P50281 | HT1080 RFP-PRO-GFP cells, GFP/RFP ratio fluorescence, overnight; percent of plate control window, DMSO zero | GFP/RFP ratio change, % at 20 µM | actives 0.061% (n = 360,000);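 active means GFP/RFP ratio change of at least 30% with cell ATP level not reduced by more than half and red fluorescence within 50% of control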
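Test system: HT1080 RFP-PRO-GFP cells; Benchmarks: DMSO and RFP-L50D-GFP cell wells; Timing: cells overnight before dosing, compound overnight, 37 °C, 5% CO2; Compound: one 20 µM compound dose with 1% DMSO; Read-out: GFP/RFP fluorescence ratio.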
SKN-1 block: inhibitors of C. elegans SKN-1. C. elegans VP596 Pgst-4::GFP/RFP ratio, acrylamide-induced, 24 h. inhibition, % at 21.8 µM. actives 0.49% (n = 360,000). AID 624304;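 active means interference check ratio from 0.5 to 1.5 plus GFP to RFP signal ratio inhibition reaching or exceeding a fixed threshold, cut at about 30% in these data, passing the limit was not always enough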
* = called active by the depositor; u = inconclusive; x = no result shown; + = active, no number; ! = a repeat was not active. This is a sample that favours compounds with a hit; in the whole collection about 1.7% have one here. Unless noted, how the calls were made is not given here.

SMILES	eIF4H inh	PABP1 MLLE inh	PABP polyA inh	MT1-MMP act inh	SKN-1 block
Cc1cccc(NCCC#N)c1	79	-7	+	2	8
COc1ccc(-c2c(NC(=O)c3ccco3)oc3c(C)cccc3c2=O)cc1OC	3	4	8	-4	6
COc1ccc(NS(=O)(=O)c2cccc(-c3nnc(-c4ccccc4)o3)c2)cc1	-7	-1	2	-1	34*
COc1cc(S(=O)(=O)Nc2ccc3nc(C)sc3c2)ccc1NC(C)=O	x	-8	x	-2	15
CC(=O)Nc1ccc(C(C#N)=Cc2ccc(N(C)CCC#N)cc2)cc1	x	-18	x	-20	30
O=C(Nc1ccc(Cl)c(Cl)c1)Nc1ccon1	-8	-10	-7	-8	46*
CC1(C)CC(=O)C/C(=N\NC(=O)Cc2ccccc2)C1	+	-4	93*	6	14
Cc1cc(C)n2c(SC/C(O)=C(\C#N)c3nc4ccccc4[nH]3)nnc2n1	80*	-23	51*	-12	-15
O=[N+]([O-])c1ccc(Cl)c(-c2ccc(/C=N/c3c(-c4ccco4)nc4ccccn34)o2)c1	u	2	74*	-8	12
CSc1nc(N)nc2c1ncn2CC(=O)N[C@H](CO)Cc1c[nH]c2ccccc12	x	2	x	2	8
COc1ccc(CCNC(=O)c2cc(C)oc2C)cc1	6	2	-23	-3	-11
CN(C)S(=O)(=O)c1ccc(N2CCCC2)c(C(=O)NC2CCC(O)CC2)c1 (stereo not given)	x	15	x	3	0
Oc1ccc(C=NN=Cc2ccco2)c(O)c1	x	-3	x	-9	-20
CCOC(=O)c1c(-c2ccccc2)csc1NC(=O)C1CCCO1 (stereo not given)	-2	39*	5	0	6
COc1cc(NC(=O)c2ccc3c(=O)n(Cc4ccco4)c(=S)[nH]c3c2)cc(OC)c1OC	64*	-50	38	7	22
COc1cccc2c(=O)c3c([nH]c12)OC(C)(C)C3	x	3	x	2	9
Cc1ccccc1CN1CCC(N2CCC(C(=O)NCC3CCCO3)CC2)CC1 (stereo not given)	13	-1	0	2	-10
COc1ccc(CCN(C)C(=O)/C=C/c2c(Cl)nc3ccccn23)cc1OC	3	-29	15	3	3
COCCN(C(=O)c1cc2c(s1)CCC2)c1c(N)n(CC(C)C)c(=O)[nH]c1=O	x	-3	x	0	15
COc1ccc(-c2ccc(C(=O)NCCN(C)C)c3occc23)c(C)c1	x	-4	x	5	17
Cc1cccc(C(=O)NC(=S)Nc2ccc3[nH]c(=O)[nH]c3c2)c1	-1	12	-12	4	0
O=C(O)c1cccc(Cn2c(Cl)c(/C=N/NC(=O)c3cc4ccccc4cc3O)sc2=O)c1	102*	-118	82*	3	7
Fc1ccc(-c2ccnc(=S)[nH]2)cc1	-5	39*	-17	-1	0
Cc1cc(Oc2ccc(N)cn2)ccc1Cl	u	-80	9.2*	-60	0
CC1(c2ccccc2)NC(=O)N(CC(=O)NCc2cccc(Cl)c2)C1=O (stereo not given)	-11	-15	1	-2	8
SMILES	eIF4H inh	PABP1 MLLE inh	PABP polyA inh	MT1-MMP act inh	SKN-1 block
N/C(=N\OC(=O)c1ccc(Cl)c(Cl)c1)c1cccnc1	-2	-11	-6	5	51*
CCN(CC(=O)Nc1ccccc1C(F)(F)F)C(=O)C1CC(=O)N(Cc2ccccc2)C1 (stereo not given)	x	10	x	-2	35*
O=C(/C=C/c1cn(CC(O)CN2CCOCC2)c2ccccc12)c1cccs1 (stereo not given)	98	x	44*	x	x
CN1CN(C)C(c2ccncc2)=C1c1ccncc1	9	3	1	0	3
Cc1ccc(CNS(=O)(=O)c2cc3c4c(c2)C(C)C(=O)N4CCC3)cc1 (stereo not given)	x	-2	x	-2	12
CCOC(=O)C1=C(C)NC(C)=C(C(=O)OCC)C1c1ccc(O)cc1	7.4*	-4	82*	0	9
Cc1cc(C(=O)CSc2nnc(N)s2)c(C)n1Cc1cccs1	77	17	2.7*	7	10
O=C(CN1C(=O)NC2(CCCCCC2)C1=O)c1ccc(Cl)cc1	x	-5	x	0	6
Cc1ccc2sc(C)[n+](CCCS(=O)(=O)[O-])c2c1	-7	27	8	3	-2
Cc1c(N=Nc2c(-c3ccc([N+](=O)[O-])cc3)[nH]n(C(N)=S)c2=O)cccc1[N+](=O)[O-]	u	41*	+	-45	20
CCc1nc(N2CCN(CC(=O)NCC3CCCO3)CC2)c(C#N)c2c1COC(C)(C)C2 (stereo not given)	15	6	23	-3	4
CCc1nnc(NC(=O)CCC(=O)N2CCN(CCOc3ccc(C)cc3)CC2)s1	50*	3	-6	0	11
COC(=O)[C@@H](NC(=O)N1CCC(Cc2ccccc2)CC1)C(C)C	-3	14	-5	1	7
Cc1cc2cc(CNC(=O)c3ccc(Br)o3)ccc2n1C	31	62*	50	18	40
C[C@H](NC(=O)c1[nH]cnc1C(=O)Nc1ccc(Cl)cc1)C(=O)OC(C)(C)C	4	-8	-2	5	36*
Cc1ccc(C(=O)NCC(=O)OCC(=O)Nc2cc(S(=O)(=O)N3CCOCC3)ccc2Cl)s1	x	2	x	1	18
CSc1ncccc1C(=O)OCC(=O)c1ccc(C)s1	x	-14	x	-1	2
Cc1cc2cc(CNC(=O)c3cccc([N+](=O)[O-])c3)ccc2[nH]1	5	45*	22	8	21
Cc1ccc(NC2=C(Cl)C(=O)OC2OC(C)C)cc1 (stereo not given)	-2	5	u	-1	12
COc1ccc(CCNC(=O)C/C(C)=N/NC(=O)c2ccc([N+](=O)[O-])cc2Cl)cc1OC	5	8	-2	-1	-10
O=c1[nH]ncn1-c1cccc(C(F)(F)F)c1	59*	0	32	5	0
CCCn1c(=O)c2sccc2n2c(CCCC(=O)NCc3ccco3)nnc12	78*	-1	33*	-2	-3
CCOCC(=O)Nc1nc2ccc(C)cc2s1	-3	41*	2	3	12
CCC(C)Nc1nnnc2c1sc1nc3c(cc12)COC(C)(C)C3 (stereo not given)	85*	-5	-2	6	-7
CCCn1nc(C(=O)Nc2ccc(S(=O)(=O)Nc3nccs3)cc2)c2ccccc2c1=O	58*	-39	75*	-4	-6

Compound activity: PubChem BioAssay, Sanford-Burnham Center for Chemical Genomics
